Read-outs that look alike come from different tables or passages of the source.
Experiments:
[1] = Stability in 5 mg/mL K562 extract in lysis buffer; format: in vitro ADME; settings: n=2
[2] = by 24 hours in plasma; cited from earlier work
K562 cells [3] = settings: read-out: Toxicity IC50, control compounds; cited from earlier work
[4] = Stability in 50% plasma in phosphate buffered saline; format: in vitro ADME
K562 cells [5] = assay: Direct toxicity against K562 cells; format: cell-based; settings: Homo sapiens, K562, 72 h, read-out: Toxicity IC50
Method in brief: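 Test compounds were applied directly to K562 cells, without T cells, to measure direct toxicity. n=3.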

| SMILES | IC50 (K562 cells [3]) [µM] | IC50 (K562 cells [5]) [µM] | further results |
| --- | --- | --- | --- |
| C/C(=C\CCP(=O)(OCOC(=O)C(C)(C)C)OCOC(=O)C(C)(C)C)CO [Compound 5] | > 100 |  | K562 extract (4 h, percent remaining) [1]: totally disappeared; percent metabolized in plasma [2]: 95% |
| CCOC(=O)CNP(=O)(CC/C=C(\C)CO)Oc1ccccc1 (centres unmarked) [Compound 6] | > 100 |  |  |
| C/C(=C\CCP(=O)(OCC(=O)OC(C)(C)C)Oc1ccccc1)CO (centres unmarked) [Compound 7] | > 100 |  |  |
| CCOC(=O)[C@H](C)NP(=O)(CCC=C(C)C)N[C@@H](C)C(=O)OCC [Compound 12] |  |  | remaining at 24 h [4]: ≥ 70% |
| CCOC(=O)CNP(=O)(CC/C=C(\C)CO)NCC(=O)OCC [Compound 16] |  | 10 to 100 |  |
| COC(=O)[C@@H](NP(=O)(CC/C=C(\C)CO)N[C@H](C(=O)OC)C(C)C)C(C)C [Compound 17] |  | 10 to 100 |  |

— publication PMC10245299 (Bioorganic & medicinal chemistry letters, 2022)
